Measurements published in ChEMBL document CHEMBL1128702, “Structure-activity relationships of the antimalarial agent artemisinin. 2. Effect of heteroatom substitution at O-11: synthesis and bioassay of N-alkyl-11-aza-9-desmethylartemisinins” (J Med Chem, 1995).

Tests used:
Homo sapiens [1] = organism: Homo sapiens; experiment: Relative potency was determined in vitro in paratized human whole blood against chloroquine sensitive (D-6) strain of Plasmodium falciparum in University of mississippi using parasite lactate dehydrogenase assay; assay type: functional
Procedure, shortened: (§1)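 P. falciparum W-2 and D-6 tested at University of Mississippi by Makler parasite lactate dehydrogenase assay: pLDH reduces APAD to APADH (human RBC LDH does so only slowly); APADH detected colorimetrically via nitroblue tetrazolium reduction to blue formazan. Relative potencies derived as for the Walter Reed assay.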

Plasmodium falciparum [2] = experiment: Relative potency was determined in vitro in paratized human whole blood against drug resistant strain of Plasmodium falciparum strain-Sierra Leone(D-6)
Plasmodium falciparum [3] = experiment: Relative potency was determined in vitro in paratized human whole blood against drug resistant strain of Plasmodium falciparum strain-Indochina(W-2)
Homo sapiens [4] = organism: Homo sapiens; experiment: Relative potency was determined in vitro in paratized human whole blood against […]strain of Plasmodium falciparum in WR(Walter Reed) army institute of research; assay type: functional
Homo sapiens [5] = organism: Homo sapiens; experiment: Relative potency was determined in vitro in paratized human whole blood against […]strain of Plasmodium falciparum in University of mississippi using parasite lactate dehydrogenase assay; assay type: functional; procedure, shortened: as §1
[6] = Partition coefficient (logP); assay type: physicochemical; conditions: octanol/water
Procedure, shortened: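 log P measured by literature procedures using standard values, also calculated with CLOGP; UV detection at 330 nm for ketone standards and 216 nm for artemisinin derivatives; samples run in triplicate.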

Compound	Relative potency (Homo sapiens [1]) [%]	Relative potency (Plasmodium falciparum [2]) [%]	Relative potency (Plasmodium falciparum [3]) [%]	Relative potency (Homo sapiens [4]) [%]	Relative potency (Homo sapiens [5]) [%]	logP [6]
C[C@@H]1CC[C@H]2CC(=O)N(Cc3ccccc3)C3O[C@@]4(C)CC[C@@H]1[C@]32OO4 (stereo partly drawn)	146	189	217	217	252	–
C[C@@H]1CC[C@H]2CC(=O)N(Cc3ccc(Cl)cc3)C3O[C@@]4(C)CC[C@@H]1[C@]32OO4 (stereo partly drawn)	128	111	69	69	311	3.96
C[C@@H]1CC[C@H]2CC(=O)N(CCCCCC(=O)O)C3O[C@@]4(C)CC[C@@H]1[C@]32OO4 (stereo partly drawn)	–	12	2	–	–	–
C[C@@H]1CC[C@H]2CC(=O)N(CCN(C)C)C3O[C@@]4(C)CC[C@@H]1[C@]32OO4 (stereo partly drawn)	–	37	–	–	–	–
C[C@@H]1CC[C@H]2CC(=O)N(CCc3ccccc3)C3O[C@@]4(C)CC[C@@H]1[C@]32OO4 (stereo partly drawn)	187	197	143	143	204	3.5
CC(C)CN1C(=O)C[C@@H]2CC[C@@H](C)[C@@H]3CC[C@@]4(C)OO[C@@]23C1O4 (stereo partly drawn)	155	145	105	105	227	3.01
C[C@@H]1CC[C@H]2CC(=O)N(CC(=O)O)C3O[C@@]4(C)CC[C@@H]1[C@]32OO4 (stereo partly drawn)	–	6	–	–	–	1.69
CC(C)CCN1C(=O)C[C@@H]2CC[C@@H](C)[C@@H]3CC[C@@]4(C)OO[C@@]23C1O4 (stereo partly drawn)	–	149	92	–	–	3.54
CCCN1C(=O)C[C@@H]2CC[C@@H](C)[C@@H]3CC[C@@]4(C)OO[C@@]23C1O4 (stereo partly drawn)	–	75	111	–	–	2.61
C[C@@H]1CC[C@H]2CC(=O)N(CCCc3ccccc3)C3O[C@@]4(C)CC[C@@H]1[C@]32OO4 (stereo partly drawn)	147	205	105	105	281	4.03
C[C@@H]1CC[C@H]2CC(=O)N(C)C3O[C@@]4(C)CC[C@@H]1[C@]32OO4 (stereo partly drawn)	–	213	500	–	–	1.55
CCCCCN1C(=O)C[C@@H]2CC[C@@H](C)[C@@H]3CC[C@@]4(C)OO[C@@]23C1O4 (stereo partly drawn)	–	110	63	–	–	3.67
C[C@@H]1CC[C@H]2[C@@H](C)C(=O)O[C@@H]3O[C@@]4(C)CC[C@@H]1[C@]32OO4 [ARTEMISININ]	–	100	100	–	–	–
